{"source": "paper PMC3947091", "about": "(Molecular imaging and biology : MIB : the official …, 2014)", "key": {"glioblastomas": {"system": "glioblastomas", "conditions": "90 of 139 patients; white light comparison 47 (36 %) of 131 patients; cited from earlier work"}, "U87-Luc tumors [1]": {"system": "U87-Luc tumors", "type": "in vivo, nude mice", "conditions": "10 μg", "method_in_brief": "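Male nude mice (8–10 weeks) had 1×10⁶ U87-Luc cells implanted stereotaxically (3 mm deep, 1 mm right, 2.5 mm behind bregma). Tumor take was checked by bioluminescence on day 10 (iv d-luciferin 4 mg/kg). Cy5.5-labeled test probe or scrambled control, 10 μg, given by tail vein. NIR imaging at 1, 4 and 24 h (ex 675 nm, em 695–770 nm). Mice killed at each time point (n=4); organs weighed and imaged ex vivo. Manual ROI, photons/s/cm².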"}, "U251-Luc tumors [2]": {"system": "U251-Luc tumors", "assay": "NIR optical imaging, orthotopic U251-Luc tumors", "type": "in vivo, nude mice", "conditions": "24 h after tail vein injection, 10 μg", "method_in_brief": "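Orthotopic xenograft made with 3×10⁶ U251-Luc cells stereotaxically implanted in male nude mice (8–10 weeks; 3 mm deep, 1 mm right, 2.5 mm behind bregma). Bioluminescence check on day 10. Tail-vein injection of 10 μg Cy5.5-labeled probe (n=12). NIR imaging at 1, 4 and 24 h (ex 675 nm/30 nm bandwidth, em 695–770 nm); tissues analyzed ex vivo at 24 h. Manual ROI, photons/s/cm².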"}, "U251-Luc tumors [3]": {"system": "U251-Luc tumors", "assay": "μPET/CT imaging with blocking experiment, orthotopic U251-Luc tumors", "type": "in vivo, nude mice", "method_in_brief": "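In orthotopic U251-Luc nude mice (n=3), ⁶⁴Cu-labeled probe (7.4 MBq, 0.5–1.0 μg) was given by tail vein, alone or with 50 μg/mouse of unlabeled probe for blocking. μPET/CT at 1 and 24 h. ROIs drawn on tumor, normal brain and a standard holding 1% of the injected dose. Tumor/normal-brain voxel intensity ratio taken from 3D ROIs, reported with SD; Student t test.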"}, "U87-Luc tumors [4]": {"system": "U87-Luc tumors", "assay": "μPET/CT imaging, orthotopic U87-Luc tumors", "type": "in vivo, nude mice", "conditions": "1 and 24 h after tail vein injection, 7.4 MBq", "method_in_brief": "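Orthotopic U87-Luc nude mice (n=4; 1×10⁶ cells implanted stereotaxically) received ⁶⁴Cu-labeled probe, 7.4 MBq (200 μCi, 0.5–1.0 μg), by tail vein. μPET/CT imaging at 1 and 24 h. Mean activities computed within ROIs drawn on tumor and normal brain, with a 1%-injected-dose standard placed beside the animal.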"}, "[5]": {"system": "U87-Luc tumors (EphB4, CD31 staining)", "assay": "Fluorescence microscopy of excised brain sections, U87-Luc tumors", "type": "in vivo, nude mice", "conditions": "EphB4 expression only in tumor microvessels", "method_in_brief": "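Brains with implanted tumor excised from probe-injected nude mice after μPET/CT, snap-frozen, cut at 4 μm. Sections fixed in 4% paraformaldehyde 20 min RT, blocked in 10% goat serum 30 min, and incubated overnight at 4 °C with rabbit anti-human EphB4 (1:100) and rat anti-mouse CD31 (1:50). Alexa 488/594 secondaries (1:500), DAPI counterstain, fluorescence microscopy.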"}}, "note": "* marks the point of attachment. DOTA = O=C(O)CN1CCN(CC(=O)O)CCN(CC(=O)*)CCN(CC(=O)O)CC1; Cy5.5 = Cy5.5 near-infrared fluorescence dye"}
{"molecule": "NCC(=O)CCC(=O)O", "note": "[5-aminolevulinic acid]", "values": [{"measurement": "Patients with completely resected glioblastoma", "setting": "glioblastomas", "result": 65, "unit": "%"}]}
{"molecule": "Cy5.5-TNYL-RAWK-DOTA: TNYL-RAW with Cy5.5 at the N-terminus and DOTA at the C-terminus ({Cy5.5}-TNYLFSPNGPIARAWK(DOTA)-NH2)", "values": [{"measurement": "Brain tumor uptake clearly shown in NIR fluorescence imaging", "setting": "U87-Luc tumors [1]; U87-Luc tumors, 1, 4 and 24 h after intravenous injection", "result": "clearly shown"}, {"measurement": "Cy5.5 NIR fluorescence visualization of tumor in mouse brain", "setting": "U87-Luc tumors [1]; U87-Luc, 24 h after tail vein injection", "result": "clearly visualized"}, {"measurement": "Cy5.5 NIR fluorescence visualization of tumor in mouse brain", "setting": "U251-Luc tumors [2]", "result": "clearly visualized"}]}
{"molecule": "Cy5.5-TNYL-RAWK-^64Cu-DOTA: ^64Cu-labeled Cy5.5-TNYL-RAWK-DOTA, dual-labeled PET/optical probe ({Cy5.5}-TNYLFSPNGPIARAWK(DOTA)-NH2; also: DOTA holds 64Cu)", "values": [{"measurement": "μPET/CT visualization of tumors, with cold peptide", "setting": "U251-Luc tumors [3]; 1 and 24 h, coinjected cold Cy5.5-TNYL-RAWK-DOTA 50 μg/mouse", "result": "barely discernible"}, {"measurement": "μPET/CT visualization of tumors, absence of cold peptide", "setting": "U251-Luc tumors [3]; 1 and 24 h after radiotracer injection, 7.4 MBq", "result": "clearly visualized"}, {"measurement": "μPET/CT visualization of tumors", "setting": "U87-Luc tumors [4]", "result": "clearly visualized"}, {"measurement": "Binding site in tumor sections (Cy5.5 signal colocalization)", "setting": "[5]", "result": "bound only to the tumor microvessels"}]}
